Test results from ChEMBL document CHEMBL1833970, “One-pot syntheses of pseudopteroxazoles from pseudopterosins: a rapid route to non-natural congeners with improved antimicrobial activity” (J Nat Prod, 2011).
≈ marks a conversion by molar mass, not a printed value. Calls of active or inactive are those of the source. No cut-off for these calls is given here.

Columns and labels:
[1] = system: Mycolicibacterium smegmatis; test: Antimicrobial activity against Mycobacterium smegmatis ATCC 12051 after 5 days by microbroth dilution antibiotic susceptibility assay; type: functional; settings: ATCC 12051, 120 h
Method in brief: (§1)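 Microbroth dilution per CLSI M24-A for fast-growing mycobacteria. Compounds prepared in sterile 20% DMSO and serially diluted to eight concentrations, triplicate on separate plates. Uninoculated and untreated (media + 20% DMSO) controls plus a control antibiotic column. Incubated 5 days at 30 °C; growth relative to untreated wells scored visually to give MIC.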

[2] = system: Mycolicibacterium diernhoferi; test: Antimicrobial activity against Mycobacterium diernhoferi ATCC 19340 after 5 days by microbroth dilution antibiotic susceptibility assay; type: functional; settings: ATCC 19340, 120 h; method in brief: as §1
Pseudomonas aeruginosa = test: Antimicrobial activity against Pseudomonas aeruginosa ATCC 14210 after 22 hrs by microbroth dilution antibiotic susceptibility assay; type: functional, organism-based
Method in brief: (§2)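 Microbroth dilution per CLSI M7-A6. Compounds in sterile 20% DMSO, serially diluted to eight concentrations, tested in triplicate with uninoculated and untreated controls. Control antibiotic was gentamycin for P. aeruginosa, ciprofloxacin for P. vulgaris and nystatin for C. albicans. OD600 read at time zero and after 22 h at 37 °C. Survival relative to vehicle calculated after baseline subtraction; IC50 derived.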

Candida albicans = test: Antimicrobial activity against Candida albicans ATCC 14035 after 22 hrs by microbroth dilution antibiotic susceptibility assay; type: functional, organism-based; method in brief: as §2
Enterococcus faecium = test: Antimicrobial activity against vancomycin-resistant Enterococcus faecium Ef 379 after 22 hrs by microbroth dilution antibiotic susceptibility assay; type: functional, organism-based; settings: Ef 379, 22 h
Method in brief: (§3)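 CLSI M7-A6 broth microdilution, run in triplicate. Compounds were made up in sterile 20% DMSO and serially diluted to eight concentrations. Plates carried uninoculated and untreated controls (media + 20% DMSO) plus a control antibiotic column. OD600 was read at time zero and after 22 h at 37 °C. Time-zero readings were subtracted, survival was calculated relative to vehicle wells, and IC50 was derived.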

Staphylococcus aureus = test: Antimicrobial activity against methicillin-resistant Staphylococcus aureus ATCC 33591 after 22 hrs by microbroth dilution antibiotic susceptibility assay; type: functional, organism-based; settings: ATCC 33591, 22 h; method in brief: as §3
Proteus vulgaris = test: Antimicrobial activity against Proteus vulgaris ATCC 12454 after 22 hrs by microbroth dilution antibiotic susceptibility assay; type: functional, organism-based; method in brief: as §2

In the case of `CC(C)=C[C@@H]1C[C@H](C)[C@H]2CC[C@H](C)c3c2c1c(C)c1nc(-c2ccc(F)cc2)oc31`, the MIC [1] is reported as greater than 64 mg/L, the MIC [2] is reported as greater than 64 mg/L and the Activity (Pseudomonas aeruginosa) is reported as “inactive”. For the same compound, the Activity (Candida albicans) was “inactive”.
`CC(C)=C[C@@H]1C[C@H](C)[C@H]2CC[C@H](C)c3c2c1c(C)c1nc(CCC(=O)O)oc31` was tested, and the IC50 (Enterococcus faecium) was 12 mg/L (≈ 31.5 µM), the MIC [1] was 8 mg/L (≈ 21 µM) and the MIC [2] was 4 mg/L (≈ 10.5 µM). The Activity (Pseudomonas aeruginosa) was “inactive”, the Activity (Candida albicans) was “inactive” and the IC50 (Staphylococcus aureus) was 12 mg/L (≈ 31.5 µM).
For `COc1ccccc1-c1nc2c(C)c3c4c(c2o1)[C@@H](C)CC[C@@H]4[C@@H](C)C[C@H]3C=C(C)C`, the IC50 (Enterococcus faecium) was greater than 128 mg/L, the MIC [1] was greater than 64 mg/L and the MIC [2] was greater than 64 mg/L. The Activity (Pseudomonas aeruginosa) was “inactive”, the Activity (Candida albicans) was “inactive” and the IC50 (Staphylococcus aureus) was greater than 128 mg/L.
In the case of `CC(C)=C[C@@H]1C[C@H](C)[C@H]2CC[C@H](C)c3c2c1c(C)c1ncoc31` [PSEUDOPTEROXAZOLE], the IC50 (Enterococcus faecium) is reported as 13 mg/L (≈ 42 µM), the MIC [1] is reported as 2 mg/L (≈ 6.46 µM) and the MIC [2] is reported as 4 mg/L (≈ 12.9 µM). The Activity (Pseudomonas aeruginosa) was “inactive”, the Activity (Candida albicans) was “inactive” and the IC50 (Staphylococcus aureus) was greater than 128 mg/L. For the same compound, the Activity (Proteus vulgaris) was “inactive”.
Work on `CC(C)=C[C@@H]1C[C@H](C)[C@H]2CC[C@H](C)c3c2c1c(C)c1nc(Cc2ccccc2)oc31` yielded an IC50 (Enterococcus faecium) greater than 128 mg/L, an MIC [1] greater than 64 mg/L and an MIC [2] of 4 mg/L (≈ 10 µM). The Activity (Pseudomonas aeruginosa) was “inactive”, the Activity (Candida albicans) was “inactive” and the IC50 (Staphylococcus aureus) was greater than 128 mg/L.
`NNC(=O)c1ccncc1` [ISONIAZID] gave an MIC [1] of 1 mg/L (≈ 7.29 µM) and an MIC [2] of 0.25 mg/L (≈ 1.82 µM).
With `CC(C)=C[C@@H]1C[C@H](C)[C@H]2CC[C@H](C)c3c2c1c(C)c1nc(C)oc31` the IC50 (Enterococcus faecium) was 2.5 mg/L (≈ 7.73 µM), the MIC [1] was 8 mg/L (≈ 24.7 µM) and the MIC [2] was 4 mg/L (≈ 12.4 µM). For the same compound, the Activity (Pseudomonas aeruginosa) was “inactive”, the Activity (Candida albicans) was “inactive” and the IC50 (Staphylococcus aureus) was greater than 128 mg/L.
Compound `CC(C)=C[C@@H]1C[C@H](C)[C@H]2CC[C@H](C)c3c2c1c(C)c1nc(CCC(N)=O)oc31` has an IC50 (Enterococcus faecium) of 7 mg/L (≈ 18.4 µM), an MIC [1] of 4 mg/L (≈ 10.5 µM) and an MIC [2] of 4 mg/L (≈ 10.5 µM). The Activity (Pseudomonas aeruginosa) was “inactive”, the Activity (Candida albicans) was “inactive” and the IC50 (Staphylococcus aureus) was 7 mg/L (≈ 18.4 µM).
With `CC[C@H](C)c1nc2c(C)c3c4c(c2o1)[C@@H](C)CC[C@@H]4[C@@H](C)C[C@H]3C=C(C)C` the IC50 (Enterococcus faecium) was greater than 128 mg/L, the MIC [1] was greater than 64 mg/L and the MIC [2] was greater than 64 mg/L. For the same compound, the Activity (Pseudomonas aeruginosa) was “inactive”, the Activity (Candida albicans) was “inactive” and the IC50 (Staphylococcus aureus) was greater than 128 mg/L.
`CO[C@H]1/C=C/O[C@@]2(C)Oc3c(C)c(O)c4c(O)c(c(/C=N/N5CCN(C)CC5)c(O)c4c3C2=O)NC(=O)/C(C)=C\C=C\[C@H](C)[C@H](O)[C@@H](C)[C@@H](O)[C@@H](C)[C@H](OC(C)=O)[C@@H]1C` [RIFAMPIN] showed an IC50 (Enterococcus faecium) of 8.75 mg/L (≈ 10.6 µM), an MIC [1] of 4 mg/L (≈ 4.86 µM) and an MIC [2] of 4 mg/L (≈ 4.86 µM).
For `COC(=O)CCc1nc2c(C)c3c4c(c2o1)[C@@H](C)CC[C@@H]4[C@@H](C)C[C@H]3C=C(C)C`, the IC50 (Enterococcus faecium) was greater than 128 mg/L, the MIC [1] was greater than 128 mg/L and the MIC [2] was greater than 128 mg/L. The Activity (Pseudomonas aeruginosa) was “inactive”, the Activity (Candida albicans) was “inactive” and the IC50 (Staphylococcus aureus) was greater than 128 mg/L.
With `CC(C)=C[C@@H]1C[C@H](C)[C@H]2CC[C@H](C)c3c2c1c(C)c1nc([C@@H](C)O)oc31` the IC50 (Enterococcus faecium) was greater than 128 mg/L, the MIC [1] was 16 mg/L (≈ 45.3 µM) and the MIC [2] was 8 mg/L (≈ 22.6 µM). For the same compound, the Activity (Pseudomonas aeruginosa) was “inactive”, the Activity (Candida albicans) was “inactive” and the IC50 (Staphylococcus aureus) was greater than 128 mg/L.
With `CCCCCc1nc2c(C)c3c4c(c2o1)[C@@H](C)CC[C@@H]4[C@@H](C)C[C@H]3C=C(C)C` [HOMOPSEUDOPTEROXAZOLE] the IC50 (Enterococcus faecium) was greater than 128 mg/L, the MIC [1] was greater than 64 mg/L and the MIC [2] was greater than 64 mg/L. For the same compound, the Activity (Pseudomonas aeruginosa) was “inactive”, the Activity (Candida albicans) was “inactive” and the IC50 (Staphylococcus aureus) was greater than 128 mg/L.
With `CSCCc1nc2c(C)c3c4c(c2o1)[C@@H](C)CC[C@@H]4[C@@H](C)C[C@H]3C=C(C)C` the IC50 (Enterococcus faecium) was greater than 128 mg/L, the MIC [1] was 16 mg/L (≈ 41.7 µM) and the MIC [2] was 16 mg/L (≈ 41.7 µM). For the same compound, the Activity (Pseudomonas aeruginosa) was “inactive”, the Activity (Candida albicans) was “inactive” and the IC50 (Staphylococcus aureus) was greater than 128 mg/L.
Compound `CN[C@H](CC(C)C)C(=O)N[C@H]1C(=O)N[C@@H](CC(N)=O)C(=O)N[C@H]2C(=O)N[C@H]3C(=O)N[C@H](C(=O)N[C@H](C(=O)O)c4cc(O)cc(O)c4-c4cc3ccc4O)[C@H](O)c3ccc(c(Cl)c3)Oc3cc2cc(c3O[C@@H]2O[C@H](CO)[C@@H](O)[C@H](O)[C@H]2O[C@H]2C[C@](C)(N)[C@H](O)[C@H](C)O2)Oc2ccc(cc2Cl)[C@H]1O` [VANCOMYCIN] has an IC50 (Staphylococcus aureus) of 12.2 mg/L (≈ 8.45 µM).
In the case of `CC(C)=C[C@@H]1C[C@H](C)[C@H]2CC[C@H](C)c3c2c1c(C)c1nc(CC(N)=O)oc31`, the IC50 (Enterococcus faecium) is reported as 4 mg/L (≈ 10.9 µM), the MIC [1] is reported as 4 mg/L (≈ 10.9 µM) and the MIC [2] is reported as 2 mg/L (≈ 5.46 µM). For the same compound, the Activity (Pseudomonas aeruginosa) was “inactive”, the Activity (Candida albicans) was “inactive” and the IC50 (Staphylococcus aureus) was 3 mg/L (≈ 8.19 µM). The Activity (Proteus vulgaris) was “inactive”.
Work on `CC(C)=C[C@@H]1C[C@H](C)[C@H]2CC[C@H](C)c3c2c1c(C)c1ocnc31` [ISOPSEUDOPTEROXAZOLE] yielded an IC50 (Enterococcus faecium) of 13 mg/L (≈ 42 µM), an MIC [1] of 8 mg/L (≈ 25.9 µM) and an MIC [2] of 8 mg/L (≈ 25.9 µM). For the same compound, the Activity (Pseudomonas aeruginosa) was “inactive”, the Activity (Candida albicans) was “inactive” and the IC50 (Staphylococcus aureus) was greater than 128 mg/L.
